Experimental data: ChEMBL document CHEMBL1129426, “5-Lipoxygenase inhibitors: synthesis and structure-activity relationships of a series of 1-aryl-2H,4H-tetrahydro-1,2,4-triazin-3-ones” (J Med Chem, 1996)
Values joined by “and” are separate entries in the source; they are usually repeats but may differ in a detail not shown here. Equal values may be shown once.

Experiments:
[1] = target: T1, Polyunsaturated fatty acid 5-lipoxygenase (Homo sapiens, UniProt P09917); experiment: In vitro 5-lipoxygenase inhibitory activity against calcium ionophore (A23187) induced LTB4 formation in human whole blood; assay type: functional, tissue-based
T1 sequence (P09917 whole entry): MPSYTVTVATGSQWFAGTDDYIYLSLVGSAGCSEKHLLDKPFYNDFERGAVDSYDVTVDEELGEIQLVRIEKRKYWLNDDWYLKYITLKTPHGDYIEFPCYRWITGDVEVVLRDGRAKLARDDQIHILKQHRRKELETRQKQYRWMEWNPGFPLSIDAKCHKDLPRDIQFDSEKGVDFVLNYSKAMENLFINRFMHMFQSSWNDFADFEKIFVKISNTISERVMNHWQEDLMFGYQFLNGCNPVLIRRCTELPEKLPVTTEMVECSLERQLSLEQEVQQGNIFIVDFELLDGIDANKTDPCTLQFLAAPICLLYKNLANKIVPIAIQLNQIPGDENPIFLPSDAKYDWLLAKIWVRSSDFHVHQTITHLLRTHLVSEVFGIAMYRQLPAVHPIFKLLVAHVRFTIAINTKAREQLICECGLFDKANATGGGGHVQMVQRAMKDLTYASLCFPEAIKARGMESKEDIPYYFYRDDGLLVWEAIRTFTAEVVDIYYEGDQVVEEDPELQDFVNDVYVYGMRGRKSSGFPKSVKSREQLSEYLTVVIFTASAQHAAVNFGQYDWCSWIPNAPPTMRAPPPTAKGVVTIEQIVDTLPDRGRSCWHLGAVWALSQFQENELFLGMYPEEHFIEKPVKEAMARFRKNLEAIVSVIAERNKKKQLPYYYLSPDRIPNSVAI

[2] = target: T2, Polyunsaturated fatty acid 5-lipoxygenase (Rattus norvegicus, UniProt P12527); experiment: In vitro 5-lipoxygenase inhibitory activity against calcium ionophore (A23187) induced LTB4 formation in rat polymorphonuclear leukocytes; assay type: functional, cell-based
T2 sequence (P12527 whole entry): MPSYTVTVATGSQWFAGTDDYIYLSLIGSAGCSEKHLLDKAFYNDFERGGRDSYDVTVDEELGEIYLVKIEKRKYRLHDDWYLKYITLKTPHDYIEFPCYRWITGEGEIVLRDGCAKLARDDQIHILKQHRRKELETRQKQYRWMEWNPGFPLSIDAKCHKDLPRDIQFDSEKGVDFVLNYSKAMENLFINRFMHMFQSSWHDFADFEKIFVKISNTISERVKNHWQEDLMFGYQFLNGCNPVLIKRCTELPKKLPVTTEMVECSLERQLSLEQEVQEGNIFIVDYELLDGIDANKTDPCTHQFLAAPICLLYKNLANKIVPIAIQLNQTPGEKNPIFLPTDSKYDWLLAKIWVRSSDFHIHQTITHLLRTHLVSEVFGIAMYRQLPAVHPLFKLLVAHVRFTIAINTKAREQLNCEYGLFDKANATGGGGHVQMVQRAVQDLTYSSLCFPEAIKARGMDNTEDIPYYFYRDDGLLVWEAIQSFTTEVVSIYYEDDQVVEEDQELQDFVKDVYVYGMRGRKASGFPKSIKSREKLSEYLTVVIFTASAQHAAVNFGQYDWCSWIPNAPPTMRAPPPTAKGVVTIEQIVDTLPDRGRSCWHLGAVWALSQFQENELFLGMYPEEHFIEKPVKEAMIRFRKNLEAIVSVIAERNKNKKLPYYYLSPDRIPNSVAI

[3] = Cmax in cynomolgus monkey (PO dose); assay type: ADME, organism-based, Macaca fascicularis; parameters: route oral; conditions: in vivo
Summary of the method: (§1)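 Cynomolgus monkeys (n=2) dosed orally, 113 or 112 µmol/kg, as suspension in 0.2% HPMC. Plasma from serial blood samples deproteinized with 2 volumes methanol, run on C18 reversed-phase HPLC (55% acetonitrile, 10 mM acetohydroxamic acid, 8 mM triethylamine acetate, pH 6.5), UV 260 nm against external calibration curve. Mean of two animals.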

[4] = Cmax in rat (PO dose); assay type: ADME, organism-based; parameters: route oral; conditions: in vivo
Summary of the method: (§2)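 Rats dosed by oral gavage at 200 µmol/kg. Tail-vein blood drawn at about 1 h intervals; plasma analysed by HPLC. Mean of data from two animals.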

[5] = T1/2 in dog (PO dose); assay type: ADME, organism-based; conditions: in vivo
Summary of the method: (§3)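 Dogs (n=2) given 113 or 112 µmol/kg orally. Blood sampled at various times; plasma deproteinized with methanol and quantified by reversed-phase C18 HPLC with UV detection at 260 nm, external calibration. Values are means of two animals.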

[6] = T1/2 in cynomolgus monkey (PO dose); assay type: ADME, organism-based, Macaca fascicularis; conditions: in vivo; summary of the method: as §1
[7] = Plasma Tmax in rat (PO dose); assay type: ADME, organism-based; summary of the method: as §2
[8] = Tmax in dog (PO dose); assay type: ADME, organism-based, Canis lupus familiaris; conditions: in vivo; summary of the method: as §3
[9] = Tmax in cynomolgus monkey (PO dose); assay type: ADME, organism-based, Macaca fascicularis; conditions: in vivo; summary of the method: as §1
[10] = Tmax in rat (PO dose); assay type: ADME, organism-based; conditions: in vivo; summary of the method: as §2
[11] = target: T3, Cyclooxygenase (Homo sapiens, UniProt P35354+P23219); experiment: In vitro cyclooxygenase inhibitory activity at 100 uM against calcium ionophore (A23187) induced thromboxane formation in human whole blood; assay type: functional, tissue-based
Summary of the method: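 Human whole blood challenged with calcium ionophore A23187; thromboxane measured by enzyme immunoassay as COX readout. Duplicate assays; percent inhibition at highest tested concentration.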

[12] = target: Cyclooxygenase (Rattus norvegicus) (UniProt P35355+Q63921); experiment: In vitro cyclooxygenase inhibitory activity at 100 uM against calcium ionophore (A23187) induced thromboxane formation in rat polymorphonuclear leukocytes; assay type: functional, cell-based
Summary of the method: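 Rat polymorphonuclear leukocytes stimulated with calcium ionophore A23187; thromboxane determined by enzyme immunoassay. Duplicate assays; percent inhibition reported at highest concentration tested.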

[13] = system: Rattus norvegicus; experiment: In vivo inhibition of rat anaphylaxis leukotriene formation from peritoneal fluids, 1 hr after an oral dose of 200 uM/Kg; assay type: functional
Summary of the method: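 Rats given 200 µmol/kg orally 1 h before antibody-antigen challenge inducing peritoneal leukotriene biosynthesis; LTE4 in peritoneal fluid measured. Mean of eight rats; percent inhibition versus control group mean; significance by one-way ANOVA with Tukey's multiple comparison.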

[14] = Cmax in dog (PO dose); conditions: in vivo
[15] = target: Prostaglandin G/H synthase 1 (Ovis aries) (UniProt P05979); experiment: Compound at 100 uM was tested in vitro for inhibition of Prostaglandin G/H synthase sheep seminal vesicle
[16] = target: T1, Polyunsaturated fatty acid 5-lipoxygenase; experiment: In vitro 5-lipoxygenase inhibitory activity against calcium ionophore (A23187) induced LTB4 formation in human whole blood.
[17] = target: T4, Cyclooxygenase (Rattus norvegicus, UniProt P35355+Q63921); experiment: In vitro cyclooxygenase inhibitory activity against calcium ionophore (A23187) induced thromboxane formation in rat polymorphonuclear leukocytes; assay type: functional, cell-based
T4 sequence (P35355 whole entry): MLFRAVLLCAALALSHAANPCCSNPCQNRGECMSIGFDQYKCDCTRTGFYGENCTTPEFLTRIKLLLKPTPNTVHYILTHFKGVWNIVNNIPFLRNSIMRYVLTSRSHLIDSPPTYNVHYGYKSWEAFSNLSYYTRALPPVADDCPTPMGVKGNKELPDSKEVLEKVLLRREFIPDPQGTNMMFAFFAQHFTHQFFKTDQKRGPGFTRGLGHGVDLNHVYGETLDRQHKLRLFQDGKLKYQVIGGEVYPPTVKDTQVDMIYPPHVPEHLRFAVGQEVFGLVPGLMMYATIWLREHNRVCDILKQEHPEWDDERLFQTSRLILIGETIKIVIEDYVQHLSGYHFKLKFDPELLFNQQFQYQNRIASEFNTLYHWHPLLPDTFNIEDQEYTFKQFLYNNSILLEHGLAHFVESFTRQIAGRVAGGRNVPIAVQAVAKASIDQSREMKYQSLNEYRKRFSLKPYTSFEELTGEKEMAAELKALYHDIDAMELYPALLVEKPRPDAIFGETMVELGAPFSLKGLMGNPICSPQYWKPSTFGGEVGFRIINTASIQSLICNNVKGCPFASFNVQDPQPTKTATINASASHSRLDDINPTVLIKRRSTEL
T4 sequence (Q63921 whole entry): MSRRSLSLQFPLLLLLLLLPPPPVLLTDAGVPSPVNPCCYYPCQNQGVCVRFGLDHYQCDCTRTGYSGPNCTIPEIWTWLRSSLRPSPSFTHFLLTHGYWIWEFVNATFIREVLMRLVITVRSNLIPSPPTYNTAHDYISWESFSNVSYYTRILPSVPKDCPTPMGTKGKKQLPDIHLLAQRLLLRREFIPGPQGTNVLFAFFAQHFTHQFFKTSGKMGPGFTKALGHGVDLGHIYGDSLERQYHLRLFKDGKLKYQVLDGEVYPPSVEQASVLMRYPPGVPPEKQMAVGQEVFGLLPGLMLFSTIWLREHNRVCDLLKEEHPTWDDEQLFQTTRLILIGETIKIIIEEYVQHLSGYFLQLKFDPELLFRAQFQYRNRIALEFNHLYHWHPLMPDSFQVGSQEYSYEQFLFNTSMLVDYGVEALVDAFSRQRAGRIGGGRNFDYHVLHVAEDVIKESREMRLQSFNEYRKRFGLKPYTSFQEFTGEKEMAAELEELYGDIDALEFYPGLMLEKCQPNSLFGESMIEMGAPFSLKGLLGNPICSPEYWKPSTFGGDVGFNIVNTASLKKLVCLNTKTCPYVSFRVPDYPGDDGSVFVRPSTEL
Summary of the method: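 Rat polymorphonuclear leukocytes, intact cells, stimulated with calcium ionophore A23187. Thromboxane quantified by enzyme immunoassay. Duplicate assays.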

[18] = target: T3, Cyclooxygenase; experiment: In vitro cyclooxygenase inhibitory activity against calcium ionophore (A23187) induced thromboxane formation in human whole blood; assay type: functional, tissue-based
Summary of the method: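 Human whole blood stimulated with calcium ionophore A23187. Thromboxane measured by enzyme immunoassay. Assays in duplicate.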

[19] = target: Prostaglandin G/H synthase 1 (Ovis aries) (UniProt P05979); experiment: Compound was tested in vitro for inhibition of Prostaglandin G/H synthase sheep seminal vesicle

Chain of Prostaglandin G/H synthase 1 (Ovis aries) (P05979 whole entry, looked up): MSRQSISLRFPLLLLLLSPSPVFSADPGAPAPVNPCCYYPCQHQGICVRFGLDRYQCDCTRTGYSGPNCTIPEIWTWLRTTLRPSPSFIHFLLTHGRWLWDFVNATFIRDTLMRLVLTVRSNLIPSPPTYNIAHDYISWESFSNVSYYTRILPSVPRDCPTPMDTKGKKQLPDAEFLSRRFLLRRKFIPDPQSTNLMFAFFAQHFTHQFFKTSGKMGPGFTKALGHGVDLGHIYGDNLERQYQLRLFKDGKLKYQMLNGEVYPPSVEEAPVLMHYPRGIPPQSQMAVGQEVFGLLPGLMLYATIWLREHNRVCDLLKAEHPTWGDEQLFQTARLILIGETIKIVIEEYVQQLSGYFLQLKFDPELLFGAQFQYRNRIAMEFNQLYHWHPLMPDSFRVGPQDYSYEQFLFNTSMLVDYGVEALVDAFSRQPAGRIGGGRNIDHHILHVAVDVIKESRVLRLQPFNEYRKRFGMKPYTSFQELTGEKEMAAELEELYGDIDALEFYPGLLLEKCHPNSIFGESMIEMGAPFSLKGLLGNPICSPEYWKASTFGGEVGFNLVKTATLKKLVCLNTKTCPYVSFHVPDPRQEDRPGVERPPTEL

SMILES	IC50 [1]	IC50 [2]	Cmax [3]	Cmax [4]	half-life [5]	half-life [6]	Tmax [7]	Tmax [8]	Tmax [9]	Tmax [10]	inhibition [11]	inhibition [12]	ED50 [13]	Cmax [14]	inhibition [15]	IC50 [16]	IC50 [17]	IC50 [18]	IC50 [19]
O=C1NCCN(c2ccccc2)N1	5.8 µM	4.6 µM	74 µM	130 µM	0.8 h	1 h	1 h	0.3 h	2 h	1 h	0%	28%	7 mg/kg	132 µM	4%	5.8 µM and 9.2 µM			
O=C1CCN(c2ccccc2)N1 [PHENIDONE]																	13 µM	12 µM	94 µM
